Reference: ChEMBL document CHEMBL1649418, “Pyrimidine derivatives as potent and selective A3 adenosine receptor antagonists” (J Med Chem, 2011)
pKi: −log10 of the molar value.

Legend:
[1] = target: T1, Adenosine receptor A2b (Homo sapiens, UniProt P29275); experiment: Displacement of [3H]DPCPX from human adenosine A2B receptor expressed in HEK293 cells by liquid scintillation counting; type: cell-based
T1 sequence (P29275 whole entry): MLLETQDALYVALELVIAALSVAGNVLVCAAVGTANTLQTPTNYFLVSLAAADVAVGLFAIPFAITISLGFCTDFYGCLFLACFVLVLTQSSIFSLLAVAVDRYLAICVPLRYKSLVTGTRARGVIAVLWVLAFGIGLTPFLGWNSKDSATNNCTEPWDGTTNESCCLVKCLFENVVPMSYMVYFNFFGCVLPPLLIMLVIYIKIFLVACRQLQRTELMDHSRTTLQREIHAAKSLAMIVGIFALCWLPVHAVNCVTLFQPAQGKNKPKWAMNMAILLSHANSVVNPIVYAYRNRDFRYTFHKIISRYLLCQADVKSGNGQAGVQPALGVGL
How it was run: (§1)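 HEK-293 membranes (18 μg) were incubated with [3H]DPCPX (35 nM) at 25 °C for 30 min, with six concentrations from 0.1 nM to 1 μM. Nonspecific binding was defined with 400 μM NECA. Filters were washed six times with ice-cold buffer and counted by scintillation. Ki (Cheng–Prusoff) is mean ± SEM, n=3; % displacement at 0.1 μM is n=2.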

[2] = target: T2, Adenosine receptor A1 (Homo sapiens, UniProt P30542); experiment: Displacement of [3H]DPCPX from human adenosine A1 receptor expressed in CHO cells by liquid scintillation counting; type: cell-based
T2 sequence (P30542 whole entry): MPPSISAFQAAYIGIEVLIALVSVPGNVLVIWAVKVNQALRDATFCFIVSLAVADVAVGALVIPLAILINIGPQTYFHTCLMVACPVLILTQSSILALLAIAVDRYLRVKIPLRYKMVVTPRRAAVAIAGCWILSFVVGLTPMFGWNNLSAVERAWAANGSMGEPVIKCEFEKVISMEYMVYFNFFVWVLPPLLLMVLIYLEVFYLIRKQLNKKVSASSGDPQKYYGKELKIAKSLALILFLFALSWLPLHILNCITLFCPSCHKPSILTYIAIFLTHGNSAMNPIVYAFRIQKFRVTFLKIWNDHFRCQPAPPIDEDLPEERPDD
How it was run: (§2)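 Transfected CHO cell membranes (15 μg) were incubated with [3H]DPCPX at 25 °C for 60 min, with six test concentrations from 0.1 nM to 1 μM. Nonspecific binding was defined with 10 μM R-PIA. Filters were washed four times with ice-cold buffer before scintillation counting. Ki (Cheng–Prusoff) is mean ± SEM, n=3; % displacement at 0.1 μM is n=2.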

[3] = target: T3, Adenosine receptor A2a (Homo sapiens, UniProt P29274); experiment: Displacement of [3H][…] from human adenosine A2A receptor expressed in human HeLa cells by liquid scintillation counting; type: cell-based
How it was run: (§3)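 Nonspecific binding was defined with 50 μM NECA. Filters were washed four times with ice-cold buffer, then counted by scintillation. Ki (Cheng–Prusoff) is mean ± SEM, n=3; % displacement at 0.1 μM is n=2.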

[4] = target: T4, Adenosine receptor A3 (Homo sapiens, UniProt P0DMS8); experiment: Displacement of [3H]NECA from human adenosine A3 receptor expressed in human HeLa cells by liquid scintillation counting; type: cell-based; conditions: read-out: Ki
T4 sequence (P0DMS8 whole entry): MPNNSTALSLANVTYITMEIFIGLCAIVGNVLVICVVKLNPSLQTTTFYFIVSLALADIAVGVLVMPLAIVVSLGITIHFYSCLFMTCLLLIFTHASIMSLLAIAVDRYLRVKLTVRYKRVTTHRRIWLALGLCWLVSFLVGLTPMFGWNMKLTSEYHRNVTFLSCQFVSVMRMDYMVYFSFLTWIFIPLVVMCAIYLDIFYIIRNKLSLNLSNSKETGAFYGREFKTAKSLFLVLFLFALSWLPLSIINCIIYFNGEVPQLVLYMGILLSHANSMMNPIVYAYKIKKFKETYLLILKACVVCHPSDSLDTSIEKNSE
How it was run: (§4)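 HeLa membranes (90 μg) carrying hA3AR were incubated with [3H]NECA (30 nM) at 25 °C for 180 min, with six concentrations from 0.1 nM to 1 μM. Nonspecific binding was defined with 100 μM R-PIA. Filters were washed six times and counted by scintillation.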

[5] = target: T5, Adenosine receptor A1 (Homo sapiens) (UniProt P30542); experiment: Displacement of [3H]DPCPX from human adenosine A1 receptor expressed in CHO cells at 0.1 uM by liquid scintillation counting; type: cell-based; how it was run: as §2
T5 sequence (whole entry): T2 sequence (P30542 whole entry)

[6] = target: T3, Adenosine receptor A2a; experiment: Displacement of [3H][…] from human adenosine A2A receptor expressed in human HeLa cells at 0.1 uM by liquid scintillation counting; type: cell-based; how it was run: as §3
[7] = target: T6, Adenosine receptor A2b (Homo sapiens) (UniProt P29275); experiment: Displacement of [3H]DPCPX from human adenosine A2B receptor expressed in HEK293 cells at 0.1 uM by liquid scintillation counting; type: cell-based; how it was run: as §1
T6 sequence (whole entry): T1 sequence (P29275 whole entry)

[8] = target: T7, Adenosine receptor A3 (Homo sapiens) (UniProt P0DMS8); experiment: Antagonist activity at human adenosine A3 receptor expressed in human HeLa cells assessed as inhibition of forskolin-stimulated cAMP production by enzyme immunoassay; type: functional, cell-based
T7 sequence (whole entry): T4 sequence (P0DMS8 whole entry)
How it was run: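 Intact cells expressing hA3AR were stimulated with 10 μM forskolin, and receptor activation was induced with 0.1 μM NECA. Antagonist concentration-response curves were run against the NECA-induced cAMP decrease, with cAMP measured by enzyme immunoassay. K_B was derived from IC50, agonist concentration, agonist EC50 and curve slope. Data are mean ± SEM of two separate experiments.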

[9] = target: T7, Adenosine receptor A3 (Homo sapiens); experiment: Displacement of [3H]NECA from human adenosine A3 receptor expressed in human HeLa cells at 0.1 uM by liquid scintillation counting; type: cell-based
How it was run: as §4, with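 “scintillation. Ki (Cheng–Prusoff) is mean ± SEM, n=3; % displacement at 0.1 μM is n=2.” for “scintillation.”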

[10] = target: T3, Adenosine receptor A2a; experiment: Displacement of [3H][…] from human adenosine A2A receptor expressed in human HeLa cells at 1 uM by liquid scintillation counting; type: cell-based
[11] = target: T6, Adenosine receptor A2b (Homo sapiens); experiment: Displacement of [3H]DPCPX from human adenosine A2B receptor expressed in HEK293 cells at 1 uM by liquid scintillation counting; type: cell-based
[12] = target: T7, Adenosine receptor A3 (Homo sapiens); experiment: Displacement of [3H]NECA from human adenosine A3 receptor expressed in human HeLa cells at 1 uM by liquid scintillation counting; type: cell-based

T3 sequence (P29274 whole entry): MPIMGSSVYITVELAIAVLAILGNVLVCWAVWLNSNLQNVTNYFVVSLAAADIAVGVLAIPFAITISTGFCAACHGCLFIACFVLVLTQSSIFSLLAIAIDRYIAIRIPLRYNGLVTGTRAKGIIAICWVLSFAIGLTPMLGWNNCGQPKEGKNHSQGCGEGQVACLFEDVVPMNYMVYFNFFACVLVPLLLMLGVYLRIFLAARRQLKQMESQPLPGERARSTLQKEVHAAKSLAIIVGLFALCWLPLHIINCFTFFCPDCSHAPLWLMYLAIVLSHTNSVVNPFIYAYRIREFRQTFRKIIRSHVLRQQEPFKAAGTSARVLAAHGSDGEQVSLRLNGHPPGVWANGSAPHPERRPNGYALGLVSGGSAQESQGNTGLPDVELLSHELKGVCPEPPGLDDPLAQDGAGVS

Row | Structure (SMILES) | pKi [1] | pKi [2] | pKi [3] | pKi [4] | inhibition [7] [%] | further results
1 | CCC(=O)Nc1nc(-c2ccc(SC)cc2)cc(-c2ccc(SC)cc2)n1 | 6.43 | 6.30 | 6.74 | 5.35 | – | –
2 | CC(=O)Nc1cc(-c2ccc(C)cc2)nc(-c2ccc(C)cc2)n1 | – | – | – | 8.36 | 2 | inhibition [5]: 2%; inhibition [6]: 8%; Kb [8]: 3.56 nM
3 | CCCC(=O)Nc1nc(-c2ccccc2)cc(-c2ccccc2)n1 | – | – | – | – | 14 | inhibition [6]: 3%; inhibition [9]: 17%; inhibition [10]: 7%; inhibition [11]: 54%; inhibition [12]: 38%
4 | CCC(=O)Nc1cc(-c2ccc(OC)cc2)nc(-c2ccc(OC)cc2)n1 | – | – | – | 8.44 | 3 | inhibition [5]: 8%; inhibition [6]: 1%; Kb [8]: 1.4 nM
5 | CCC(=O)Nc1cc(-c2cccs2)nc(-c2cccs2)n1 | – | 7.48 | 6.94 | 7.66 | 17 | –
6 | CCC(=O)Nc1nc(-c2ccsc2)cc(-c2ccsc2)n1 | 5.49 | 6.44 | 5.72 | 5.89 | – | –
7 | COc1ccc(-c2cc(NC(C)=O)nc(-c3ccc(OC)cc3OC)n2)c(OC)c1 | – | – | – | 8.27 | 2 | inhibition [5]: 1%; inhibition [6]: 6%; Kb [8]: 3.85 nM
8 | CCC(=O)Nc1nc(-c2ccccc2F)cc(-c2ccccc2F)n1 | 6.51 | 7.32 | 6.37 | 6.55 | – | –
9 | CC(C)(C)CC(=O)Nc1cc(-c2ccccc2)nc(-c2ccccc2)n1 | – | – | – | – | – | inhibition [10]: 32%; inhibition [11]: 4%; inhibition [12]: 39%
10 | CCC(=O)Nc1nc(-c2ccccc2)cc(-c2ccccc2)n1 | 7.37 | 7.50 | 6.26 | 6.27 | – | –
11 | CC(=O)Nc1cc(-c2ccco2)nc(-c2ccco2)n1 | 7.92 | 7.39 | 8.09 | 8.52 | – | –
12 | CC(C)C(=O)Nc1nc(-c2ccccc2)cc(-c2ccccc2)n1 | – | – | – | – | – | inhibition [10]: 44%; inhibition [11]: 79%; inhibition [12]: 45%
13 | CCCC(=O)Nc1cc(-c2ccccc2)nc(-c2ccccc2)n1 | – | 7.71 | 6.99 | 6.77 | 1 | –
14 | CCCC(=O)Nc1cc(-c2cccs2)nc(-c2cccs2)n1 | – | 7.48 | 6.82 | 7.64 | 8 | –
15 | CCCC(=O)Nc1nc(-c2cccs2)cc(-c2cccs2)n1 | – | 6.59 | 6.70 | – | 3 | inhibition [9]: 24%
16 | CCCC(=O)Nc1nc(-c2ccccc2F)cc(-c2ccccc2F)n1 | – | 7.63 | 6.19 | – | 6 | inhibition [9]: 15%
17 | O=C(Nc1nc(-c2ccccc2)cc(-c2ccccc2)n1)C1CCCC1 | – | 8.67 | 6.71 | 6.77 | – | inhibition [11]: 52%
18 | CC(=O)Nc1cc(-c2ccoc2)nc(-c2ccoc2)n1 | 6.52 | – | 7.13 | 8.00 | – | inhibition [5]: 1%
19 | CC(=O)Nc1cc(-c2ccccc2)nc(-c2ccccc2)n1 | – | 7.51 | 6.59 | 7.92 | 19 | –
20 | CCCC(=O)Nc1cc(-c2ccco2)nc(-c2ccco2)n1 | 7.79 | 8.11 | 8.24 | 8.00 | – | –
21 | CCCC(=O)Nc1nc(-c2ccsc2)cc(-c2ccsc2)n1 | – | 7.07 | 5.34 | – | 12 | inhibition [9]: 2%

Further lines, with some results ahead:

Row | pKi [1] | pKi [2] | pKi [3] | pKi [4] | inhibition [7] [%] | Structure (SMILES) | further results
22 | 5.78 | 8.28 | 5.59 | 7.84 | – | CCC(=O)Nc1cc(-c2ccc3c(c2)OCO3)nc(-c2ccc3c(c2)OCO3)n1 | –
23 | – | 7.19 | 6.26 | – | 1 | CCCC(=O)Nc1cc(-c2ccoc2)nc(-c2ccoc2)n1 | inhibition [9]: 3%
24 | – | 7.08 | 6.37 | 7.92 | 1 | CCC(=O)Nc1cc(-c2ccc(F)cc2)nc(-c2ccc(F)cc2)n1 | –
25 | 7.12 | 7.65 | 7.07 | 7.34 | – | CCC(=O)Nc1cc(-c2ccccc2)nc(-c2ccccc2)n1 | –
26 | – | 7.50 | 6.99 | 6.80 | 16 | CCC(=O)Nc1cc(-c2ccccc2F)nc(-c2ccccc2F)n1 | –
27 | 6.78 | 7.40 | 7.20 | 7.19 | – | CCC(=O)Nc1cc(-c2ccsc2)nc(-c2ccsc2)n1 | –
28 | 7.31 | 6.88 | 7.08 | 7.90 | – | CCC(=O)Nc1cc(-c2ccoc2)nc(-c2ccoc2)n1 | –
29 | 7.69 | 7.81 | 8.19 | 8.21 | – | CCC(=O)Nc1cc(-c2ccco2)nc(-c2ccco2)n1 | –
30 | – | – | – | 7.96 | 1 | CCCC(=O)Nc1cc(-c2ccc(OC)cc2)nc(-c2ccc(OC)cc2)n1 | inhibition [5]: 8%; inhibition [6]: 4%; Kb [8]: 1.57 nM
31 | – | – | – | 7.60 | 3 | CCC(=O)Nc1cc(-c2ccc(Cl)cc2)nc(-c2ccc(Cl)cc2)n1 | inhibition [5]: 16%; inhibition [6]: 20%; Kb [8]: 3.88 nM
32 | – | 7.75 | 5.48 | 8.48 | 2 | CC(=O)Nc1cc(-c2ccc3c(c2)OCO3)nc(-c2ccc3c(c2)OCO3)n1 | –
